Source: PubChem BioAssay
VLA-4 inh: inhibition in human VLA-4 binding assay, primary screen, VLA-4 allosteric modulator project, MLPCN library, flow cytometry, VLA-4 expressing cells | Integrin alpha-4 (Homo sapiens), P13612 | ligand binding flow cytometry | inhibition, % (about 7 µM as worked out from the volumes in the protocol) | actives 0.2% (n = 330,000) | AID 2557, 2010; in the data active means inhibition above about 50%
Platelet DG rel: inhibitors of platelet dense granule secretion, primary screen, cell-based, MLPCN, human platelets. inhibition, %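 (compounds screened at 7.5 µM in platelet-rich plasma)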. human platelet-rich plasma, SFLLRN dense granule ATP release, luminescence. actives 0.22% (n = 300,000);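 active means mean replicate score, as percent of positive control, at or above 50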
TAAR1 agonist: human TAAR1 agonists, primary screen, Fluo-8 calcium fluorescence, CHO RD-HGA16 cells. activation, % at 3 µM. actives 0.99% (n = 360,000). Trace amine-associated receptor 1 (Homo sapiens), Q96RJ0. vehicle wells 0%, saturating PEA agonist 100%;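 active means activation above the mean activation of all test compounds in the run plus 3 SD, cut at about 38% in these data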
Target sequence (Q96RJ0 whole entry, looked up): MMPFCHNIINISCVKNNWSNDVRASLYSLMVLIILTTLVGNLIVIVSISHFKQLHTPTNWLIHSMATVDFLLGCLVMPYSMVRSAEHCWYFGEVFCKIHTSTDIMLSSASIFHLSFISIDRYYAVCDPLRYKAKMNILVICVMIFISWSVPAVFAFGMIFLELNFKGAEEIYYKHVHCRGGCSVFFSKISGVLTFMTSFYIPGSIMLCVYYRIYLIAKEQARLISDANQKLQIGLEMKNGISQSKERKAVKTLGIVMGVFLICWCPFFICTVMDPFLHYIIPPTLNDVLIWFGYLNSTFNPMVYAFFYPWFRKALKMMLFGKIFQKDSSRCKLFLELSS
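Repeats: no replicates (n 1) | Material: CHO-derived RD-HGA16 cells with stable Gα16 and human TAAR1 | Technique: Kinetic Fluo-8 calcium fluorescence | Schedule: 17-24 h seeding, 75 min 37 °C dye, 30 min RT | Evaluation: % activation from peak over basal fluorescence ratio, DMSO-to-PEA scaled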
TAAR1 antag: human TAAR1 antagonists, primary screen, Fluo-8 calcium fluorescence, CHO RD-HGA16 cells; actives 1.5% (n = 360,000); inhibition, % at 3 µM; antagonist; Trace amine-associated receptor 1 (Homo sapiens), Q96RJ0;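 active means inhibition above a per-plate cutoff, the mean inhibition of test compounds on that plate plus 3 SD, cut at about 49% in these data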
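test system = CHO RD-HGA16 cells bearing hTAAR1 | replication = singlicate | controls = DMSO-only wells and EC80 β-PEA-stimulated wells | reagent = EC80 β-phenethylamine stimulus | read-out basis = percent inhibition of PEA-evoked calcium signal, max/basal emission ratio | schedule = seeding 17-24 h prior, 75-min 37 °C, 30-min RT dye loading | signal = kinetic Fluo-8 calcium fluorescence measurement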
Rce1 inh: yeast Rce1p protease inhibitors, primary screen, biochemical, fluorescence, cell-free homogeneous. CAAX prenyl protease 2 (Saccharomyces cerevisiae (strain ATCC 204508 / S288c)), Q03530. yeast membranes, quenched prenylated peptide cleavage fluorescence. calls only. actives 0.27% (n = 290,000);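 active means fall in fluorescence gain of 50% or more versus controls, with final raw signal at or below 3038400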
Target sequence (Q03530 whole entry, looked up): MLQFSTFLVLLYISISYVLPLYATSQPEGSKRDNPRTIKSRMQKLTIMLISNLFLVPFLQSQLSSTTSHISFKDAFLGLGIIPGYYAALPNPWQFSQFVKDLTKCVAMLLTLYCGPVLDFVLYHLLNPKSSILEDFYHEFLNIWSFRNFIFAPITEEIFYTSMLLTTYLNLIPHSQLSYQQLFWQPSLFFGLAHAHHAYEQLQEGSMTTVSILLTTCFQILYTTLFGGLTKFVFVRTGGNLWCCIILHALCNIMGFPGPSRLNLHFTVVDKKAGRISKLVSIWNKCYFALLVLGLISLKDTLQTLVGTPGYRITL
TAAR1 nonsel count: nonselective antagonists in TAAR1 counter-screen cells, counter-screen for hTAAR1 antagonist project, cell-based, fluorescence, calcium; shares compounds with TAAR1 antag; counterscreen cell line, antagonist mode; inhibition, % at 3 µM; actives 77% (n = 2,400); AID 651780, 2012; in the data active means inhibition above about 22%;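 further: CHO-Ga16 host cells stimulated with ATP at an EC80 level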
TAAR1 antag conf: human TAAR1 antagonists, retest of hits, confirmation, cell-based, fluorescence | shares compounds with TAAR1 antag | TAAR1-expressing cells, fluorescence antagonist read-out | inhibition, % at 3 µM | actives 40% (n = 2,400); in the data active means inhibition above about 49%;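 further: CHO-Ga16 host cells challenged with agonist PEA near its EC80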
Ga16 ag counter: calcium activation in Ga16-expressing cells, counter-screen for TAAR1 antagonist project, cell-based, fluorescence. shares compounds with TAAR1 antag. agonist counterscreen. activation, % at 3 µM. actives 18% (n = 2,400); in the data active means activation above about 12%
TAAR1 ag counter: TAAR1 activation by candidate antagonists – cell-based, fluorescence, counter-screen for TAAR1 antagonist project; AID 651955, 2012; shares compounds with TAAR1 antag; activation, % at 3 µM; actives 2% (n = 2,400); hTAAR1 cell line, agonist mode; in the data active means activation above about 37%;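 further: CHO cells stably expressing TAAR1 with calcium dye readout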
Hits are given with their value; – = inactive; · = no result shown. In the library only some 2.6% were active in any assay of this set; here they are far more common.

SMILES	VLA-4 inh	Platelet DG rel	TAAR1 agonist	TAAR1 antag	Rce1 inh	TAAR1 nonsel count	TAAR1 antag conf	Ga16 ag counter	TAAR1 ag counter
CCN(CC)S(=O)(=O)c1cc(NC(=O)c2n[nH]c(=O)c3ccccc23)ccc1C	–	–	–	–	–	·	·	·	·
Cc1cc(C)nc(NC(=NCCc2c[nH]c3ccccc23)NC(=O)Nc2cccc([N+](=O)[O-])c2)n1	–	–	–	–	–	·	·	·	·
CCC(CC)C(=O)Nc1nnc(S(=O)(=O)N(CC)c2ccc(OC)cc2)s1	–	–	–	–	–	·	·	·	·
O=C(NCc1ccccc1)C(c1ccccc1)N(Cc1ccc2c(c1)OCO2)C(=O)Cc1cccs1 (stereo not drawn)	–	–	–	80	–	40	59	12	–
COc1ccccc1N1CCN(C(=O)CCCn2c(=S)[nH]c3ccccc3c2=O)CC1	·	·	–	65.0	·	–	–	–	–
O=c1[nH]ncc2c3ccccc3n(Cc3ccc(F)cc3)c12	–	–	–	–	–	·	·	·	·
Cc1noc(C)c1C(=O)Nc1nc(-c2ccc([N+](=O)[O-])cc2)cs1	–	–	–	57	–	37	–	–	–
Cc1nn(CC(=O)NC2CCCC2)c(C)c1[N+](=O)[O-]	–	·	–	–	·	·	·	·	·
COc1ccc(-n2cc(-c3ccccc3)c3c(NCCCN4CCOCC4)ncnc32)cc1	–	–	–	–	–	·	·	·	·
CC(=O)N(Cc1c(C)nn(-c2ccccc2)c1Cl)c1ccc(Cl)cc1	–	–	–	–	–	·	·	·	·
CCOC(=O)N1CCN(C(=O)CNC(=O)c2nn(-c3ccc(OC)c(Cl)c3)c(=O)c3ccccc23)CC1	–	–	–	62	–	32	–	–	–
O=C(CSc1nnc(Nc2ccccc2)s1)Nc1ccc(S(=O)(=O)N2CCOCC2)cc1	–	–	–	57	–	36	–	–	–
COc1ccccc1/C=C/C(=O)OCC(=O)Nc1c(C)nn(-c2ccccc2)c1C	–	·	–	66	·	21	–	–	–
COC(=O)Nc1sc2c(c1C(=O)NCc1ccco1)CCCC2	–	–	–	107	–	–	–	–	–
CCOc1ccc(C(C(=O)NCC2CCCO2)N(C(=O)c2snc(C(N)=O)c2N)c2cccc(F)c2)cc1 (stereo not drawn)	–	–	–	56	–	28	50	–	–
O=C1c2c(O)cc(O)cc2O[C@H](c2ccc(O)c(O)c2)[C@H]1O	–	–	–	–	–	·	·	·	·
Cc1cc(C)c(C(N)=O)c(Nc2cccc(Cl)c2)n1	–	–	–	–	–	·	·	·	·
Fc1ccc(-n2cc(-c3ccccc3)c3c(N4CCOCC4)ncnc32)cc1	–	–	–	67	–	–	–	–	–
COc1ccc(CCNc2ccc(N3C(=O)CC(C)C3=O)cc2[N+](=O)[O-])cc1 (stereo not drawn)	–	–	–	–	–	·	·	·	·
CC1(C)CCC(=O)C=C1Nc1ccc(F)c(Cl)c1	–	–	–	–	–	·	·	·	·
Cc1ccc2[nH]c(=O)c(C(c3nnnn3CC3CCCO3)N3CCc4ccccc4C3)cc2c1 (stereo not drawn)	–	–	–	–	–	·	·	·	·
CSCCC(NS(=O)(=O)c1ccc2c(c1)OCCO2)C(=O)N(C)Cc1ccc(C)cc1 (stereo not drawn)	–	–	–	63	–	23	–	–	–
COc1cc(/C=N\NC(=O)c2ccc(-c3ccccc3)cc2)cc(OC)c1OC(C)=O	–	·	–	61	–	29	–	–	–
Nc1ccc(CCc2ccc(N)cc2)cc1	–	–	–	–	–	·	·	·	·
O=C(Nc1ccccc1N1CCCC1)c1ccc([N+](=O)[O-])o1	–	–	–	–	–	·	·	·	·
SMILES	VLA-4 inh	Platelet DG rel	TAAR1 agonist	TAAR1 antag	Rce1 inh	TAAR1 nonsel count	TAAR1 antag conf	Ga16 ag counter	TAAR1 ag counter
Cc1ccc(S(=O)(=O)N2CCOCC2)cc1NC(=O)COC(=O)CCC(=O)c1ccc(F)cc1	·	·	–	–	·	·	·	·	·
COc1cc(NC(=O)c2ccccc2)c(OC)cc1NC(=O)CN1C(=O)N(C)C2(CCCCC2)C1=O	·	·	–	–	·	·	·	·	·
CC(=O)c1c(C)[nH]c(C(=O)OCC(=O)Nc2cccc(S(=O)(=O)N(C)C)c2)c1C	–	–	–	–	–	·	·	·	·
O=C(c1oc2ccccc2c1CSCc1ccccc1)N1CCN(c2ncccn2)CC1	–	–	–	64.9	–	29.8	–	–	–
COc1cc(/C=N/NC(=O)C(=O)/C=C2\NC(C)(C)Cc3ccccc32)ccc1O	–	–	–	52	–	23	–	–	–
Cn1ccnc1COc1ccc(C=O)cc1	–	–	–	–	–	·	·	·	·
O=C1NCN(c2ccccc2)C12CCN(CCCC(c1ccc(F)cc1)c1ccc(F)cc1)CC2	–	–	–	78	–	47	–	20	–
COc1cccc(OCc2cc(C(=O)NCc3ccc4c(c3)OCO4)no2)c1	–	–	–	–	–	·	·	·	·
CCCCN(C)C(=O)c1sc(=O)n(Cc2c(C)cccc2C)c1C	·	·	–	–	·	·	·	·	·
CCOC(=O)c1nn(-c2ccccc2F)c(-c2ccccc2)c1C(=O)c1ccccc1	–	–	–	55.5	–	–	–	–	–
